pIC50: −log10 of the molar value. Active and inactive are the calls of the source. The calls are words filed in the database; no cut-off is given here.
What was measured:
[1] = system: SGC-7901; test: Induction of apoptosis in human SGC-7901 cells assessed as necrotic cells at 2 uM incubated for 48 hrs by Annexin V-FITC/propidium iodide staining based flow cytometry (reference value: 0.067%); assay type: functional
Outline: (§1)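 SGC-7901 cells treated 48 h at three concentrations; untreated cells served as control. Harvested cells were suspended in annexin-binding buffer (1 × 10⁶ cells/mL), incubated with annexin V-FITC for 15 min, then PI for 5 min at 4 °C in the dark, and analysed immediately by flow cytometry. Quadrants scored necrotic/late apoptotic, early apoptotic and normal cells. At least 3 runs.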

[2] = system: SGC-7901; test: Induction of cell cycle arrest in human SGC-7901 cells assessed as accumulation in S phase at 2 uM incubated for 48 hrs by PI staining based flow cytometry analysis (reference value: 37.4%); assay type: functional
[3] = system: SGC-7901; test: Induction of apoptosis in human SGC-7901 cells assessed as early apoptotic cells at 1 uM incubated for 48 hrs by Annexin V-FITC/propidium iodide staining based flow cytometry (reference value: 2.12%); assay type: functional; outline: as §1
[4] = system: SGC-7901; test: Induction of cell cycle arrest in human SGC-7901 cells assessed as accumulation in G2 phase at 4 uM incubated for 48 hrs by PI staining based flow cytometry analysis (reference value: 24.6%); assay type: functional
[5] = system: SGC-7901; test: Induction of apoptosis in human SGC-7901 cells assessed as late apoptotic cells at 2 uM incubated for 48 hrs by Annexin V-FITC/propidium iodide staining based flow cytometry (reference value: 1.11%); assay type: functional; outline: as §1
[6] = system: SGC-7901; test: Induction of cell cycle arrest in human SGC-7901 cells assessed as accumulation in G1 phase at 4 uM incubated for 48 hrs by PI staining based flow cytometry analysis (reference value: 38.1%); assay type: functional
[7] = system: SGC-7901; test: Induction of apoptosis in human SGC-7901 cells assessed as late apoptotic cells at 4 uM incubated for 48 hrs by Annexin V-FITC/propidium iodide staining based flow cytometry (reference value: 1.11%); assay type: functional; outline: as §1
[8] = system: SGC-7901; test: Induction of cell cycle arrest in human SGC-7901 cells assessed as accumulation in G1 phase at 1 uM incubated for 48 hrs by PI staining based flow cytometry analysis (reference value: 38.1%); assay type: functional
[9] = Toxicity in Kunming mouse allografted with mouse S180 cells assessed as body weight at 60 mg/kg, po administered once daily for consecutive 10 days (reference value: 19.38 to 19.99g); assay type: organism-based, CCRF S-180; conditions: in vivo, 240 h, time 10 day
Outline: (§2)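 Kunming mice (SPF, male or female, 20 ± 2 g) inoculated subcutaneously in the right front armpit with seven-day-old ascites (0.2 mL, 2 × 10⁶ cells). After 24 h, randomized into groups of 10 and weighed. Dosed by oral gavage at 60 mg/kg/day or given normal saline (10 mL/kg) once daily for ten days. Killed on day 11 and tumors weighed. Inhibition rate = (Wcontrol − Wtreated)/Wcontrol × 100%.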

[10] = system: SGC-7901; test: Induction of mitochondrial membrane potential loss in human SGC-7901 cells assessed as increase in green fluorescence intensity at 1 to 4 uM incubated for 48 hrs by JC-1 staining based flow cytometry; assay type: functional, cell-based; conditions: dose 1-4 µM
Outline: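 Gastric cancer cells seeded at 2 × 10⁵ per well and treated 48 h at […]. Cells were detached with 0.5% trypsin, stained with JC-1 for 0.5 h at 37 °C, 5% CO₂ in the dark, washed twice in JC-1 buffer, and analysed by flow cytometry. Read-out was red aggregate versus green monomer fluorescence. At least 3 runs.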

[11] = system: SGC-7901; test: Antiproliferative activity against human SGC-7901 cells measured after 48 hrs by MTT assay; assay type: functional, cell-based; conditions: SGC-7901, 48 h
Outline: (§3)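 Cells grown to log phase in RPMI 1640 with 10% FBS, seeded at 3 × 10⁴ cells/mL, and preincubated 24 h at 37 °C, 5% CO₂. Compounds were added at pre-set concentrations to 6 wells each, with doxorubicin as reference, and exposed for 48 h. MTT was then added and absorbance read at 570 nm.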

[12] = system: SGC-7901; test: Induction of cell cycle arrest in human SGC-7901 cells assessed as accumulation in G2 phase at 1 uM incubated for 48 hrs by PI staining based flow cytometry analysis (reference value: 24.6%); assay type: functional
[13] = system: SGC-7901; test: Induction of apoptosis in human SGC-7901 cells assessed as viable cells at 1 uM incubated for 48 hrs by Annexin V-FITC/propidium iodide staining based flow cytometry (reference value: 96.7%); assay type: functional; conditions: read-out: Activity; outline: as §1
[14] = system: HepG2; test: Antitumor activity against human HepG2 cells xenografted in Kunming mouse assessed as tumor growth inhibition at 60 mg/kg, po administered once daily for consecutive 10 days; assay type: functional; conditions: HepG2, 240 h, time 10 day, read-out: TGI; outline: as §2
[15] = system: HepG2; test: Antiproliferative activity against human HepG2 cells measured after 48 hrs by MTT assay; assay type: functional, cell-based; conditions: HepG2, 48 h; outline: as §3
[16] = system: SGC-7901; test: Induction of apoptosis in human SGC-7901 cells assessed as early apoptotic cells at 4 uM incubated for 48 hrs by Annexin V-FITC/propidium iodide staining based flow cytometry (reference value: 2.12%); assay type: functional; outline: as §1
[17] = system: HeLa; test: Antiproliferative activity against human HeLa cells measured after 48 hrs by MTT assay; assay type: functional, cell-based; outline: as §3
[18] = system: SGC-7901; test: Induction of apoptosis in human SGC-7901 cells assessed as late apoptotic cells at 1 uM incubated for 48 hrs by Annexin V-FITC/propidium iodide staining based flow cytometry (reference value: 1.11%); assay type: functional; outline: as §1
[19] = system: SGC-7901; test: Induction of apoptosis in human SGC-7901 cells assessed as early apoptotic cells at 2 uM incubated for 48 hrs by Annexin V-FITC/propidium iodide staining based flow cytometry (reference value: 2.12%); assay type: functional; outline: as §1
[20] = system: SGC-7901; test: Induction of apoptosis in human SGC-7901 cells assessed as viable cells at 2 uM incubated for 48 hrs by Annexin V-FITC/propidium iodide staining based flow cytometry (reference value: 96.7%); assay type: functional; conditions: read-out: Activity; outline: as §1
[21] = system: CCRF S-180; test: Antitumor activity against mouse S180 cells allografted in Kunming mouse assessed as tumor growth inhibition at 60 mg/kg, po administered once daily for consecutive 10 days; assay type: functional; conditions: CCRF S-180, 240 h, time 10 day, read-out: TGI; outline: as §2
[22] = Toxicity in Kunming mouse xenografted with […] cells assessed as body weight at 60 mg/kg, po administered once daily for consecutive 10 days (reference value: 19.15 to 19.87g); assay type: organism-based; conditions: in vivo, 240 h, time 10 day; outline: as §2
[23] = system: SGC-7901; test: Induction of apoptosis in human SGC-7901 cells assessed as necrotic cells at 1 uM incubated for 48 hrs by Annexin V-FITC/propidium iodide staining based flow cytometry (reference value: 0.067%); assay type: functional; outline: as §1
[24] = system: SGC-7901; test: Induction of cell cycle arrest in human SGC-7901 cells assessed as accumulation in S phase at 4 uM incubated for 48 hrs by PI staining based flow cytometry analysis (reference value: 37.4%); assay type: functional
[25] = system: SMMC-7721; test: Antiproliferative activity against human SMMC-7721 cells measured after 48 hrs by MTT assay; assay type: functional, cell-based; conditions: SMMC-7721, 48 h; outline: as §3
[26] = system: SGC-7901; test: Induction of cell cycle arrest in human SGC-7901 cells assessed as accumulation in G1 phase at 2 uM incubated for 48 hrs by PI staining based flow cytometry analysis (reference value: 38.1%); assay type: functional
[27] = system: SGC-7901; test: Induction of cell cycle arrest in human SGC-7901 cells assessed as accumulation in S phase at 1 uM incubated for 48 hrs by PI staining based flow cytometry analysis (reference value: 37.4%); assay type: functional
[28] = system: SGC-7901; test: Induction of cell cycle arrest in human SGC-7901 cells assessed as accumulation in G2 phase at 2 uM incubated for 48 hrs by PI staining based flow cytometry analysis (reference value: 24.6%); assay type: functional
[29] = system: SGC-7901; test: Induction of apoptosis in human SGC-7901 cells assessed as viable cells at 4 uM incubated for 48 hrs by Annexin V-FITC/propidium iodide staining based flow cytometry (reference value: 96.7%); assay type: functional; conditions: read-out: Activity; outline: as §1
[30] = system: SGC-7901; test: Induction of apoptosis in human SGC-7901 cells assessed as necrotic cells at 4 uM incubated for 48 hrs by Annexin V-FITC/propidium iodide staining based flow cytometry (reference value: 0.067%); assay type: functional; outline: as §1
[31] = system: HepG2; test: Antitumor activity against human HepG2 cells xenografted in Kunming mouse assessed as reduction in tumor weight at 60 mg/kg, po administered once daily for consecutive 10 days (reference value: 2.01+/-0.09g); assay type: functional; conditions: time 10 day; outline: as §2
[32] = target: Telomerase reverse transcriptase (Homo sapiens, UniProt O14746); test: Inhibition of telomerase activity in human SGC-7901 cells incubated for 24 hrs by TRAP-PCR-ELISA assay; assay type: cell-based
Chain of Telomerase reverse transcriptase (O14746 whole entry): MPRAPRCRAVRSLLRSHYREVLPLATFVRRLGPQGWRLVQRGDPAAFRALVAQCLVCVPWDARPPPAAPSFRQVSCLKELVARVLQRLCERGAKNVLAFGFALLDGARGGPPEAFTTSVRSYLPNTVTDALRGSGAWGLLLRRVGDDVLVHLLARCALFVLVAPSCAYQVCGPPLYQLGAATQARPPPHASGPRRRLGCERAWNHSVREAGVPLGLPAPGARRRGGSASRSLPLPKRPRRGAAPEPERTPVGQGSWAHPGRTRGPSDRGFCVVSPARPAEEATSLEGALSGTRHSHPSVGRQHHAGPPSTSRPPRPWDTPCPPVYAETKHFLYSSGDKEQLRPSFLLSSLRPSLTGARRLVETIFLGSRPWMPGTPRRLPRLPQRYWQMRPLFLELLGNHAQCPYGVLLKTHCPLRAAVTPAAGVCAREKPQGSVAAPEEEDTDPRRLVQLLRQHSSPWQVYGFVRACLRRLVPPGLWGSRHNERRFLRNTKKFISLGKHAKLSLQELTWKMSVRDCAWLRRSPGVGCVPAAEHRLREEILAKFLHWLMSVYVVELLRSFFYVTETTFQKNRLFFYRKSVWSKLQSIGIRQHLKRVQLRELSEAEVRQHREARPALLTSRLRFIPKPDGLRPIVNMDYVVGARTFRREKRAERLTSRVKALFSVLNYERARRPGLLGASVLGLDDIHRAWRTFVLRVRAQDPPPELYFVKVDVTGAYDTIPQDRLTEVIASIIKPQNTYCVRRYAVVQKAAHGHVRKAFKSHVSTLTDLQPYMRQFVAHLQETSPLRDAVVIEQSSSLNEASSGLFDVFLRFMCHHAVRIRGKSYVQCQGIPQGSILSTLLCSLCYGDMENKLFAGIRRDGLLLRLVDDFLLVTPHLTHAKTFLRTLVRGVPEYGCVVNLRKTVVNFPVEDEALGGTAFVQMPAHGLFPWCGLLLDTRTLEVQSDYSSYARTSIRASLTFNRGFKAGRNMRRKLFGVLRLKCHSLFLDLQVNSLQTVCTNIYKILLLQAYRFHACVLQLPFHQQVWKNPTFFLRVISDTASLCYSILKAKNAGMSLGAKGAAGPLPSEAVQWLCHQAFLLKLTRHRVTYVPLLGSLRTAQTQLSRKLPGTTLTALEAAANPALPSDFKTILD
Outline: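 Extract was mixed with TRAP reaction mix, incubated 25 °C for 30 min, then 35 PCR cycles (94/50/72 °C). Products detected by anti-DIG-peroxidase ELISA at 490 nm; mean ± SD.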

[33] = system: CCRF S-180; test: Antitumor activity against mouse S180 cells allografted in Kunming mouse assessed as reduction in tumor weight at 60 mg/kg, po administered once daily for consecutive 10 days (reference value: 2.02+/-0.19g); assay type: functional; conditions: time 10 day; outline: as §2

Compound: COc1cccc(C(=O)c2ccc(OC)c(OC(=O)CCC(=O)OC[C@@H]3C=C[C@H](n4cc(C)c(=O)[nH]c4=O)O3)c2)c1
- Activity [1]: 0.282%
- Activity [2]: 28.9%
- Activity [3]: 7.34%
- Activity [4]: 60.9%
- Activity [5]: 19.7%
- Activity [6]: 15.8%
- Activity [7]: 33.2%
- Activity [8]: 32.9%
- Activity [9]: 24.25 g
- Activity [10]: Active
- pIC50 [11]: 6.11
- Activity [12]: 30%
- viability at 1 µM [13]: 86.6%
- inhibition in vivo at 60 mg/kg [14]: 48.5%
- pIC50 [15]: 5.50
- Activity [16]: 26.4%
- pIC50 [17]: 5.80
- Activity [18]: 5.96%
- Activity [19]: 18.3%
- viability at 2 µM [20]: 61.8%
- inhibition in vivo at 60 mg/kg [21]: 40.6%
- Activity [22]: 26.34 g
- Activity [23]: 0.07%
- Activity [24]: 23.2%
- pIC50 [25]: 6.09
- Activity [26]: 28.5%
- Activity [27]: 37.1%
- Activity [28]: 42.6%
- viability at 4 µM [29]: 40.2%
- Activity [30]: 0.3%
- Activity [31]: 1.04 g
- pIC50 [32]: 5.15
- Activity [33]: 1.2 g

Compound: COc1cc(OC)c(C(=O)c2ccc(OC)c(OCC(=O)OC[C@@H]3C=C[C@H](n4cc(C)c(=O)[nH]c4=O)O3)c2)cc1OC
- pIC50 [11]: 4.50
- pIC50 [15]: 4.54
- pIC50 [17]: 4.54
- pIC50 [25]: 4.70

Compound: COc1cccc2c1C(=O)c1c(O)c3c(c(O)c1C2=O)C[C@@](O)(C(=O)CO)C[C@@H]3O[C@H]1C[C@H](N)[C@H](O)[C@H](C)O1 [DOXORUBICIN]
- pIC50 [11]: 5.47
- pIC50 [17]: 5.40
- pIC50 [25]: 5.71

Compound: COc1ccc(C(=O)c2ccc(F)cc2)cc1OC(=O)CCC(=O)OC[C@@H]1C=C[C@H](n2cc(C)c(=O)[nH]c2=O)O1
- pIC50 [11]: 5.08
- pIC50 [15]: 4.69
- pIC50 [17]: 4.75
- pIC50 [25]: 4.65

Compound: COc1ccc(C(=O)c2ccccc2Cl)cc1OCC(=O)OC[C@@H]1C=C[C@H](n2cc(C)c(=O)[nH]c2=O)O1
- pIC50 [17]: 4.34
- pIC50 [25]: 4.39

Compound: COc1ccc(C(=O)c2ccccc2OC)cc1OCC(=O)OC[C@@H]1C=C[C@H](n2cc(C)c(=O)[nH]c2=O)O1
- pIC50 [17]: 4.52
- pIC50 [25]: 4.49

Compound: COc1ccc(C(=O)c2ccc([N+](=O)[O-])cc2)cc1OCC(=O)OC[C@@H]1C=C[C@H](n2cc(C)c(=O)[nH]c2=O)O1
- pIC50 [11]: 4.32
- pIC50 [17]: 4.30

From ChEMBL document CHEMBL5257036, “Benzophenone-nucleoside derivatives as telomerase inhibitors: Design, synthesis and anticancer evaluation in vitro and in vivo” (Eur J Med Chem, 2016)
